≈ marks a conversion by molar mass, not a printed value. Calls of active or inactive are those of the source. No cut-off for these calls is given here.
What was measured:
Staphylococcus aureus = test: Antimicrobial activity against methicillin-resistant Staphylococcus aureus after 18 to 24 hrs in aerobic condition by two-fold serial dilutions method; format: functional
In short: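 Strains grown on LB at 37 °C aerobically, then in Mueller-Hinton broth overnight at 200 rpm and brought to log phase (OD600 ~0.6). About 10^5 bacteria/mL exposed to two-fold serial dilutions 0–500 µM, DMSO 0.2% final as control. Aerobic incubation at 37 °C for 18–24 h; OD600 read; MIC = lowest concentration inhibiting visible growth. n = 3.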

Pseudomonas aeruginosa [1] = test: Antimicrobial activity against Pseudomonas aeruginosa after 18 to 24 hrs in aerobic condition by two-fold serial dilutions method; format: functional
In short: (§1)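 Colonies grown overnight (~16 h) in Mueller-Hinton broth at 37 °C, 200 rpm, diluted 1/100 and grown to log phase (OD600 ~0.6), then diluted to ~10^5 bacteria/mL. Exposed to 0 to 500 µM in 1:2 series (0.2% DMSO final control), aerobic, 37 °C, 18–24 h. OD600 read; MIC = lowest concentration without visible growth; n = 3.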

Clostridium botulinum = test: Antimicrobial activity against Clostridium botulinum after 18 to 24 hrs in anaerobic condition by two-fold serial dilutions method; format: functional
Clostridioides difficile = test: Antimicrobial activity against Clostridium difficile after 18 to 24 hrs in anaerobic condition by two-fold serial dilutions method; format: functional
In short: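 Precultures in BHI broth at 37 °C in an anaerobic cabinet, grown to log phase (OD600 ~0.6), then seeded at ~10^5 bacteria/mL. Two-fold dilutions from 0 to 500 µM, 0.2% DMSO final as control. Plates incubated anaerobically at 37 °C for 18–24 h, OD600 read; MIC = lowest concentration giving no visible growth; independent triplicate.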

Acinetobacter baumannii [2] = test: Antimicrobial activity against Acinetobacter baumannii after 18 to 24 hrs in aerobic condition by two-fold serial dilutions method; format: functional; in short: as §1
Acinetobacter baumannii [3] = test: Antimicrobial activity against Acinetobacter baumannii MRS after 18 to 24 hrs in aerobic condition by two-fold serial dilutions method; format: functional; in short: as §1
[4] = tested on: Mycolicibacterium smegmatis; test: Antimicrobial activity against Mycobacterium smegmatis after 18 to 24 hrs in anaerobic condition by two-fold serial dilutions method; format: functional
Aspergillus flavus = test: Antifungal activity against Aspergillus flavus after 2 to 5 days by two-fold serial dilutions method; format: functional
In short: (§2)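 Broth two-fold serial dilution MIC, 0 to 500 µM (1:2 steps), from 200 mM DMSO stocks; 0.2% DMSO final as vehicle control. Inoculum about 10^5 cells/mL. Strains maintained on potato dextrose agar and in RPMI medium. Plates held at room temperature for 2 to 5 days, OD600 read; MIC = lowest concentration preventing visible growth; independent triplicate.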

Aspergillus ochraceus [5] = test: Antifungal activity against Aspergillus ochraceus after 2 to 5 days by two-fold serial dilutions method; format: functional; in short: as §2
Aspergillus niger = test: Antifungal activity against Aspergillus niger after 48 hrs by two-fold serial dilutions method; format: functional
In short: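 Two-fold serial dilution MIC, 0 to 500 µM, from 200 mM DMSO stocks; 0.2% DMSO final as vehicle control. Inoculum about 10^5 cells/mL. Organism maintained on potato dextrose agar and in RPMI. Plates incubated 48 h at 35 °C, then OD600 read; MIC taken as lowest concentration with no visible growth; n = 3 independent runs.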

Candida albicans = test: Antifungal activity against Candida albicans after 2 to 5 days by two-fold serial dilutions method; format: functional
Fusarium graminearum [6] = test: Antifungal activity against Fusarium graminearum after 2 to 5 days by two-fold serial dilutions method; format: functional
In short: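 F. graminearum grown on potato dextrose agar and in RPMI medium. Broth microdilution by NCCLS, two-fold serial dilution 0–500 µM, DMSO 0.2% final as vehicle control. Plates kept at room temperature 2 to 5 days, OD600 read; MIC taken as lowest concentration with no visible growth. Independent triplicate.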

Fusarium verticillioides [7] = test: Antifungal activity against Fusarium verticillioides after 2 to 5 days by two-fold serial dilutions method; format: functional; in short: as §2
Penicillium verrucosum = test: Antifungal activity against Penicillium verrucosum after 2 to 5 days by two-fold serial dilutions method; format: functional; in short: as §2
Pseudomonas aeruginosa [8] = test: Bactericidal activity against Pseudomonas aeruginosa in aerobic condition; format: functional, organism-based
In short: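 MH broth; log-phase bacteria (OD600 ~0.6) diluted to ~10^5 bacteria/mL and exposed to two-fold serial dilutions (0–500 µM; 0.2% DMSO final as vehicle control) at 37 °C, aerobic, 18–24 h. MIC is the lowest concentration preventing visible growth (OD600). MBC is found by streaking 10 µL from no-growth wells onto agar; the MBC is the concentration where ≤1 colony grew. n = 3.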

Arthrobacter gandavensis = test: Bactericidal activity against Arthrobacter gandavensis in aerobic condition; format: functional, organism-based
In short: (§3)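 From the MIC plates, 10 µL from each well without growth was streaked onto agar suited to the organism and incubated under that organism's growth conditions. Colonies were then counted; MBC = lowest concentration allowing ≤1 colony, i.e. killing 99.9% of bacteria.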

Bacillus subtilis = test: Bactericidal activity against Bacillus subtilis in aerobic condition; format: functional, organism-based; in short: as §3
Enterococcus faecalis = test: Bactericidal activity against Enterococcus faecalis in anaerobic condition; format: functional, organism-based; in short: as §3
Cutibacterium acnes = test: Bactericidal activity against Propionibacterium acnes in aerobic condition; format: functional, organism-based; in short: as §3
[9] = tested on: Streptococcus thermophilus; test: Bactericidal activity against Streptococcus thermophilus in anaerobic condition; format: functional, organism-based
In short: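 S. thermophilus grown in BHI and brought to log phase (OD600 ~0.6). It is diluted to ~10^5 bacteria/mL and exposed to two-fold serial dilutions (0–500 µM, 0.2% DMSO final) at 37 °C in an anaerobic cabinet for 18–24 h. MIC read by OD600 as the lowest concentration with no visible growth. The MBC is the concentration where ≤1 colony grew after streaking 10 µL of no-growth wells on agar. Triplicate.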

Citrobacter farmeri = test: Bactericidal activity against Citrobacter farmeri in aerobic condition; format: functional, organism-based; in short: as §3
Citrobacter rodentium = test: Bactericidal activity against Citrobacter rodentium in aerobic condition; format: functional, organism-based; in short: as §3
Escherichia coli = test: Bactericidal activity against Escherichia coli […] K88 in aerobic condition; format: functional, organism-based
[10] = tested on: Mycolicibacterium smegmatis; test: Bactericidal activity against Mycobacterium smegmatis in anaerobic condition; format: functional, organism-based; in short: as §3
Aspergillus ochraceus [11] = test: Fungicidal activity against Aspergillus ochraceus; format: functional, organism-based
In short: (§4)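 Filamentous fungi grown on potato dextrose agar and tested in RPMI medium with two-fold serial dilutions (0–500 µM, 0.2% DMSO final). Plates held at room temperature for 2 to 5 days, then OD600 read; MIC taken as the lowest concentration with no visible growth. The fungicidal endpoint is ≤1 colony after streaking 10 µL of no-growth wells on agar. n = 3.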

Fusarium graminearum [12] = test: Fungicidal activity against Fusarium graminearum; format: functional, organism-based
Fusarium verticillioides [13] = test: Fungicidal activity against Fusarium verticillioides; format: functional, organism-based; in short: as §4

Row | SMILES | MIC (Staphylococcus aureus) [µM] | MIC (Pseudomonas aeruginosa [1]) [µM] | MIC (Clostridium botulinum) [µM] | MIC (Clostridioides difficile) [µM] | MIC (Acinetobacter baumannii [2]) [µM] | MIC (Acinetobacter baumannii [3]) [µM] | MIC [4] [µM] | MIC (Aspergillus flavus) [µM] | MIC (Aspergillus ochraceus [5]) [µM] | MIC (Aspergillus niger) [µM] | MIC (Candida albicans) [µM] | MIC (Fusarium graminearum [6]) [µM] | MIC (Fusarium verticillioides [7]) [µM] | MIC (Penicillium verrucosum) [µM] | Activity (Pseudomonas aeruginosa [8]) | Activity (Arthrobacter gandavensis) | Activity (Bacillus subtilis) | Activity (Enterococcus faecalis) | Activity (Cutibacterium acnes) | Activity [9] | further results
1 | O=C1/C(=C/c2ccc(F)cc2)Oc2cc(O)cc(O)c21 | 7.8 to 15.6 (≈ 2.12 to 4.25 µg/mL) | > 500 | 500 (≈ 136 µg/mL) | 62.5 (≈ 17 µg/mL) | > 500 | > 500 | > 500 | > 500 | > 500 | > 500 | > 500 | > 500 | > 500 | > 500 | Active | Active | Active | Active | Active | Active | Activity (Citrobacter farmeri): Active; Activity (Citrobacter rodentium): Active; Activity (Escherichia coli): Active; Activity [10]: Active; Activity (Aspergillus ochraceus [11]): Active; Activity (Fusarium graminearum [12]): Active; Activity (Fusarium verticillioides [13]): Active
2 | COc1cc(/C=C2\Oc3cc(O)cc(O)c3C2=O)ccc1OCc1ccccc1 | 15.6 (≈ 6.09 µg/mL) | > 500 | 62.5 (≈ 24.4 µg/mL) | 31.2 (≈ 12.2 µg/mL) | > 500 | > 500 | > 500 | > 500 | > 500 | > 500 | 125 (≈ 48.8 µg/mL) | 500 (≈ 195 µg/mL) | > 500 | > 500 | Active | Active | Active | Active | Active | Active | Activity (Citrobacter farmeri): Active; Activity (Citrobacter rodentium): Active; Activity (Escherichia coli): Active; Activity [10]: Active; Activity (Aspergillus ochraceus [11]): Active; Activity (Fusarium graminearum [12]): Active; Activity (Fusarium verticillioides [13]): Active
3 | O=C1/C(=C/c2ccccc2)Oc2cc(O)cc(O)c21 | 15.6 to 31.2 (≈ 3.97 to 7.95 µg/mL) | > 500 | 500 (≈ 127 µg/mL) | 62.5 (≈ 15.9 µg/mL) | > 500 | > 500 | > 500 | > 500 | > 500 | 62.5 (≈ 15.9 µg/mL) | > 500 | 31.2 (≈ 7.95 µg/mL) | > 500 | > 500 | Active | Active | Active | Active | Active | Active | Activity (Citrobacter farmeri): Active; Activity (Citrobacter rodentium): Active; Activity (Escherichia coli): Active; Activity [10]: Active; Activity (Aspergillus ochraceus [11]): Active; Activity (Fusarium graminearum [12]): Active; Activity (Fusarium verticillioides [13]): Active
